Type in all cases: functional
Test [1] concerns Mycobacterium tuberculosis. Kind of test: Antimycobacterial activity against rifampin-resistant Mycobacterium tuberculosis H37Rv after 16 to 24 hrs by microplate alamar. A digest of the protocol:
(§1)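 MIC by MABA against Mtb strains resistant to isoniazid, rifampin or streptomycin. Values are averages of two to three independent experiments.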

The subject of test [2] is Mycobacterium tuberculosis. Kind of test: Antimycobacterial activity against streptomycin-resistant Mycobacterium tuberculosis H37Rv after 16 to 24 hrs by microplate alamar. In a few lines:
as §1

The subject of test [3] is Mycobacterium tuberculosis. Kind of test: Antimycobacterial activity against isoniazid-resistant Mycobacterium tuberculosis H37Rv after 16 to 24 hrs by microplate alamar. A digest of the protocol:
as §1

Converted amounts (≈) assume the structure as drawn.

As usually defined, the MIC is the lowest concentration found to suppress growth. Lower therefore signals greater potency. As for `CCOC(=O)c1cc(-c2cccc(OCc3c(F)cccc3F)c2)on1`, the MIC is 1 µM (≈ 0.359 µg/mL) in test [1], 1.1 µM (≈ 0.395 µg/mL) in test [2] and 1.1 µM (≈ 0.395 µg/mL) in test [3].
With `CCOC(=O)c1cc(-c2cccc(OCc3cccc(F)c3F)c2)on1`, the MIC in test [1], in test [2] and in test [3] was 1 µM (≈ 0.359 µg/mL) in each case.
As for `CCOC(=O)c1cc(-c2cccc(OCc3cccc(C(F)(F)F)c3)c2)on1`, the MIC is 1 µM (≈ 0.391 µg/mL) in test [1], 0.9 µM (≈ 0.352 µg/mL) in test [2] and 0.9 µM (≈ 0.352 µg/mL) in test [3].
Consider `CCOC(=O)c1cc(-c2cccc(OCc3ccccc3Cl)c2)on1`, for which the MIC in test [1], in test [2] and in test [3] was 1 µM (≈ 0.358 µg/mL) in each case.
Regarding `CCOC(=O)c1cc(-c2cccc(OCc3cccc(Br)c3)c2)on1`, the MIC in test [1], in test [2] and in test [3] was 1 µM (≈ 0.402 µg/mL) in each case.
In the case of `CCOC(=O)c1cc(-c2cccc(OCc3cc(F)ccc3F)c2)on1`, the MIC in test [1] was 1 µM (≈ 0.359 µg/mL); in test [2], 1.2 µM (≈ 0.431 µg/mL); in test [3] it was 1 µM (≈ 0.359 µg/mL).
On to `CCOC(=O)c1cc(-c2cccc(OCc3cccc(C(F)(F)F)c3F)c2)on1`, for which the MIC in test [1] turned out to be 1 µM (≈ 0.409 µg/mL); in test [2] it was 1 µM (≈ 0.409 µg/mL); in test [3], 0.9 µM (≈ 0.368 µg/mL).
`NNC(=O)c1ccncc1` [ISONIAZID]: the MIC in test [1] was 0.4 µM (≈ 0.0549 µg/mL); in test [2], 0.5 µM (≈ 0.0686 µg/mL); in test [3] it was above 128 µM.
In the case of `CO[C@H]1/C=C/O[C@@]2(C)Oc3c(C)c(O)c4c(O)c(c(/C=N/N5CCN(C)CC5)c(O)c4c3C2=O)NC(=O)/C(C)=C\C=C\[C@H](C)[C@H](O)[C@@H](C)[C@@H](O)[C@@H](C)[C@H](OC(C)=O)[C@@H]1C` [RIFAMPIN], the MIC was above 32 µM in test [1], above 0.1 µM in test [2] and above 0.1 µM in test [3].
For the compound `CN[C@@H]1[C@H](O[C@H]2[C@H](O[C@H]3[C@H](O)[C@@H](O)[C@H](N=C(N)N)[C@@H](O)[C@@H]3N=C(N)N)O[C@@H](C)[C@]2(O)C=O)O[C@@H](CO)[C@H](O)[C@H]1O` [STREPTOMYCIN], the MIC is 0.2 µM (≈ 0.116 µg/mL) in test [1], above 32 µM in test [2] and 0.4 µM (≈ 0.233 µg/mL) in test [3].

The values above are taken from ChEMBL document CHEMBL1156795, “Rational design of 5-phenyl-3-isoxazolecarboxylic acid ethyl esters as growth inhibitors of Mycobacterium tuberculosis. a potent and selective series for further drug development” (J Med Chem, 2010).
